For series [1], the system named is Human immunodeficiency virus 1. The series is described as follows: Antiviral activity against HIV1 harboring reverse transcriptase K103N mutant infected in human MT4 cells assessed as reduction in virus-induced cytopathic effect after 5 days by MTT assay. The class given is functional, organism-based. The following applies: Human immunodeficiency virus 1, MT4, 120 h. On the technique in general: Cytopathic effects are the visible damage that an infection or toxin causes in cultured cells.

Series [2] is described as follows: Aqueous solubility of the compound at pH at 2 by HPLC analysis. Type of series: physicochemical. The note with it: buffer, pH 2. The method, boiled down:
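Aqueous solubility read by HPLC in buffer at pH 2.0, 7.0 or 7.4.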

Series [3] deals with Human immunodeficiency virus 1. The series is described as follows: Resistance factor, ratio of EC50 for HIV1 harboring reverse transcriptase F227L/V106A double mutant to EC50 for wild type HIV1. The class given is functional. The method, boiled down: (§1)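 The resistance factor is the EC50 against the mutant strain divided by the EC50 against wild-type HIV-1. Both were measured in MT-4 cells by MTT read-out of protection from virus-induced cytopathicity.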

Series [4] is described as follows: Half life in Wistar rat at 2 mg/kg, iv by LC-MS/MS analysis. The class given is ADME, organism-based. The following applies: in vivo. The method, boiled down:
(§2)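 Male/unspecified Wistar rats given one dose, 2 mg/kg intravenously or 20 mg/kg orally; plasma concentration–time profiles followed; PK parameters reported as mean ± SD, n = 5.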

Series [5] in a line: Sub-acute toxicity in Kunming mouse assessed as effect on heart at 50 mg/kg/day, po administered for 2 weeks by hematoxylin and eosin staining-based assay. The class given is organism-based. The following applies: in vivo, 336 h. The method, boiled down:
(§3)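 Mice were dosed orally at 50 mg/kg/day for 2 weeks and observed for behavioural abnormalities during treatment. Organs were then examined by hematoxylin–eosin staining.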

In series [6] the target is Human immunodeficiency virus type 1 reverse transcriptase (Human immunodeficiency virus 1, UniProt Q72547). As to the kind of experiment: Inhibition of recombinant HIV1 reverse transcriptase using (DIG)-dUTP and biotin-labeled dNTPs as substrate after 1 hr by ELISA.
For series [7], the system named is Human immunodeficiency virus 1. The series is described as follows: Antiviral activity against HIV1 harboring reverse transcriptase F227L/V106A double mutant infected in human MT4 cells assessed as reduction in virus-induced cytopathic effect after 5 days by MTT assay. The class given is functional, organism-based. The note with it: Human immunodeficiency virus 1, MT4, 120 h.

Series [8] concerns Human immunodeficiency virus 1. As to the kind of experiment: Antiviral activity against HIV1 harboring reverse transcriptase Y188L mutant infected in human MT4 cells assessed as reduction in virus-induced cytopathic effect after 5 days by MTT assay. The class given is functional, organism-based. The following applies: Human immunodeficiency virus 1, MT4, 120 h.
Series [9] deals with Human immunodeficiency virus 1. As to the kind of experiment: Resistance factor, ratio of EC50 for HIV1 harboring reverse transcriptase L100I mutant to EC50 for wild type HIV1. Type of series: functional. The method, boiled down: as §1
In series [10] the target is Cytochrome P450 2D6 (Homo sapiens, UniProt P10635). As to the kind of experiment: Inhibition of CYP2D6 in human liver microsomes using dextromethorphan as substrate after 10 mins in presence of NADPH. Type of series: ADME. (In general: Liver microsomes are vesicles of endoplasmic reticulum, rich in cytochrome P450 enzymes.)
Cytochrome P450 2D6, sequence (P10635 whole entry): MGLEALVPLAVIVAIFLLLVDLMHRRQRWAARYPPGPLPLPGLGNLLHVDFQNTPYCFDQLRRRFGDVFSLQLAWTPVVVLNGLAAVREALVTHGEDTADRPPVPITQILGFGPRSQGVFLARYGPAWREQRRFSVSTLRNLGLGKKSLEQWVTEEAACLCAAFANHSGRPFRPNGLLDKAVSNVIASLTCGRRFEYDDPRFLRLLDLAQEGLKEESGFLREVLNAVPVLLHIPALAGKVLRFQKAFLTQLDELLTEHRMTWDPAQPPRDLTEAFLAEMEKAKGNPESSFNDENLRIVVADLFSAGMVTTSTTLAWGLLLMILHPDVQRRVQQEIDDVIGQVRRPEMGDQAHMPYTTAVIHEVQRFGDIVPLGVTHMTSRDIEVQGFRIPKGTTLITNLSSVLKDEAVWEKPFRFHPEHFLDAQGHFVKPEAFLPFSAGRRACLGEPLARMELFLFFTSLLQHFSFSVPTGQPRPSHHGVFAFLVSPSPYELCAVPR
Series [11] is described as follows: Sub-acute toxicity in Kunming mouse assessed as effect on spleen at 50 mg/kg/day, po administered for 2 weeks by hematoxylin and eosin staining-based assay. The following applies: in vivo, 336 h. The class given is organism-based. The method, boiled down: as §3
The test system of series [12] is Human immunodeficiency virus 1. The series is described as follows: Antiviral activity against HIV1 RES056 infected in human MT4 cells assessed as reduction in virus-induced cytopathic effect after 5 days by MTT assay. Type of series: functional, organism-based. The note with it: Human immunodeficiency virus 1, RES056, MT4, 120 h.
Series [13] concerns Human immunodeficiency virus 2. As to the kind of experiment: Antiviral activity against HIV2 ROD infected in human MT4 cells assessed as reduction in virus-induced cytopathic effect after 5 days by MTT assay. The following applies: Human immunodeficiency virus 2, ISOLATE ROD, MT4, 120 h.
Series [14] deals with Human immunodeficiency virus 1. The series is described as follows: Antiviral activity against HIV1 harboring reverse transcriptase E138K mutant infected in human MT4 cells assessed as reduction in virus-induced cytopathic effect after 5 days by MTT assay. The note with it: Human immunodeficiency virus 1, MT4, 120 h. The class given is functional, organism-based.
The nature of series [15]: AUCt in Wistar rat at 2 mg/kg, iv by LC-MS/MS analysis. The class given is ADME, organism-based. The note with it: in vivo. The method, boiled down: as §2
Series [16] in a line: Protein binding in rat plasma assessed as recovery rate at 2 uM after 5 hrs by LC/MS analysis. The class given is ADME, cell-free.
The subject of series [17] is Human immunodeficiency virus 1. The series is described as follows: Resistance factor, ratio of EC50 for HIV1 harboring reverse transcriptase E138K mutant to EC50 for wild type HIV1. The class given is functional. The method, boiled down: as §1
Series [18] in a line: Cmax in Wistar rat at 20 mg/kg, po by LC-MS/MS analysis. The following applies: in vivo. Details: dose 20 mg/kg, route oral. Type of series: ADME, organism-based. The method, boiled down:
as §2

From ChEMBL document CHEMBL4368909, “Identification of Dihydrofuro[3,4- d]pyrimidine Derivatives as Novel HIV-1 Non-Nucleoside Reverse Transcriptase Inhibitors with Promising Antiviral Activities and Desirable Physicochemical Properties” (J Med Chem, 2019) come the findings set out here.

In brackets after ≈: the same amount, converted by molar mass. Some results are limits rather than exact numbers.

What is called EC50 is the concentration that produces a half-maximal response. As a reminder, the solubility is the dissolved amount per volume that the medium holds. High values mean a readily soluble substance, low ones a poorly soluble substance. Broadly, the half-life is how long it takes for the measured level to halve. A lower half-life goes with rapid decline. A word on the IC50: it is the midpoint of a concentration-inhibition curve. The AUC(0-t) is exposure summed from dosing to a finite time, without extrapolation to infinity. Low values mean low exposure, high ones high exposure. A word on the Cmax: it is the maximum level reached in the sampled fluid or tissue. For the compound `Cc1cc(C#N)cc(C)c1Oc1nc(NC2CCN(Cc3ccc(C(N)=O)cc3)CC2)nc2c1COC2`, the EC50 in series [1] was found to be 0.0009 µM; in series [7], 0.019 µM; in series [8], 0.0084 µM; in series [12] it was 0.0415 µM; in series [13], 12.7 µM; in [14] it was 0.007 µM. The same compound came in with a solubility in series [2] of 198 µg/mL (≈ 397 µM). Moreover, the “Ratio EC50” value is 11.9 in [3], 1.5 in [9] and 4.4 in [17]. Also, the half-life in series [4] was 1.09 h. Moreover, the Activity entry in series [5] and in series [11] was “Non-Toxic” in each case. For the same compound, the IC50 in series [6] was 0.051 µM; in series [10] it was greater than 50 µM. In addition, the AUC(0-t) in series [15] worked out at 500 ng·h/mL. Also, the Drug recovery in [16] is listed as 77.9%. The Cmax in [18] stood at 400 ng/mL.
